Assay [1] relates to MCF-7 cell line. Kind of assay: MTT antiproliferative test, MCF-7. Type of assay: cell-based. The settings on record: Homo sapiens, MCF7, read-out: IC50 (n = 3), antiproliferative effect vs MCF-7. In general terms: Tetrazolium assays rely on reduction of a dye to a coloured formazan, in cell work by metabolically active cells.
Assay [2] concerns A549 cell line. Kind of assay: MTT antiproliferative test, A549. Type of assay: cell-based. Conditions: Homo sapiens, A549, read-out: IC50 (n = 3), antiproliferative effect vs A549.
The target in assay [3] is EGFR^WT (Homo sapiens, UniProt P00533). Nature of the assay: HTRF kinase inhibitory assay, EGFR^WT. Type of assay: biochemical. (In TR-FRET formats the signal depends on donor and acceptor labels being close together.)
In assay [4] the target is EGFR^T790M (Homo sapiens, UniProt P00533, T790M). Nature of the assay: biochemical. Type of assay: biochemical.
Assay [5] can be described thus: Antioxidant activity by ABTS method. Conditions: absorbance at 734 nm. Summed up:
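ABTS radical cation was generated by mixing ammonium peroxodisulfate (65 mmol/dm3) with ABTS in phosphate buffer pH 7.4 and leaving it overnight. The stock was diluted in phosphate buffer pH 7.4 and A734 was read. Test compound was added after 1 min, mixed, and A734 was re-read. Results are expressed as trolox equivalents from a linear trolox calibration (absorbance decrease vs concentration).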

Molecules are shown by their SMILES.

The term IC50 denotes the point on the concentration scale where inhibition reaches its midpoint.

Take `N#Cc1sc2sc(C#N)c(N)c2c1N` [Compound 1, 3,4-diaminothieno[2,3-b]thiophene-2,5-dicarbonitrile]: the IC50 came out at 8.57 ± 0.31 µM in assay [1], 5.09 ± 0.15 µM in assay [2], 0.29 ± 0.05 µM in assay [3] and 7.89 ± 0.31 µM in assay [4]. The “times the activity of gefitinib vs EGFR^T790M” value in assay [4] (ratio of IC50 vs gefitinib) came out at 2.71 times.
For `N=c1c2sc3sc4c(=N)n(-c5ccccc5)c(=O)[nH]c4c3c2[nH]c(=O)n1-c1ccccc1` [Compound 5, 1,8-Diimino-2,7-diphenyl-1,4,7,8-tetrahydro-2H,5H-9,10-dithia-2,4,5,7-tetraaza-indeno[1,2-a]indene-3,6-dione], the IC50 in assay [1] is 17.3 ± 0.71 µM; in assay [2], 7.54 ± 0.32 µM; in assay [3], 2.02 ± 0.12 µM; in assay [4] it was 15.1 ± 0.51 µM. Besides, the “radical scavenging activity (ABTS)” value in assay [5] came out at 70%.
In the case of `Nc1c(-c2nnn[nH]2)sc2sc(-c3nnn[nH]3)c(N)c12` [Compound 7, 2,5-Di(1H-tetrazol-5-yl)thieno[2,3-b]thiophene-3,4-diamine], the IC50 in assay [1] was 17.3 ± 0.71 µM; in assay [2] it was 8.27 ± 0.16 µM; in assay [3] it was 3.27 ± 0.16 µM; in assay [4], 16.3 ± 0.61 µM.
Turning to `C#Cc1cccc(Nc2ncnc3cc(OCCOC)c(OCCOC)cc23)c1` [erlotinib, reference compound], the IC50 in assay [1] stood at 21.8 ± 1.85 µM; in assay [2], 19.3 ± 1.85 µM.

The values are drawn from publication PMC9753534 (ACS Omega, 2022).
